# Experimental data taken from ChEMBL document CHEMBL2406952, “Identification of vitamin d3-based hedgehog pathway inhibitors that incorporate an aromatic a-ring isostere” (ACS Med Chem Lett, 2013).
# Activity calls are given as the source filed them. No cut-off for these calls is given here.
# Tests used:
# [1] = molecular target: T1, Vitamin D3 receptor (Mus musculus) (UniProt P48281); test: Activation of VDR in mouse ASZ001 cells assessed as upregulation of Cyp24A1 mRNA expression at 5 uM after 48 hrs by RT-PCR analysis relative to DMSO-treated control; assay type: cell-based
# T1 sequence (whole entry): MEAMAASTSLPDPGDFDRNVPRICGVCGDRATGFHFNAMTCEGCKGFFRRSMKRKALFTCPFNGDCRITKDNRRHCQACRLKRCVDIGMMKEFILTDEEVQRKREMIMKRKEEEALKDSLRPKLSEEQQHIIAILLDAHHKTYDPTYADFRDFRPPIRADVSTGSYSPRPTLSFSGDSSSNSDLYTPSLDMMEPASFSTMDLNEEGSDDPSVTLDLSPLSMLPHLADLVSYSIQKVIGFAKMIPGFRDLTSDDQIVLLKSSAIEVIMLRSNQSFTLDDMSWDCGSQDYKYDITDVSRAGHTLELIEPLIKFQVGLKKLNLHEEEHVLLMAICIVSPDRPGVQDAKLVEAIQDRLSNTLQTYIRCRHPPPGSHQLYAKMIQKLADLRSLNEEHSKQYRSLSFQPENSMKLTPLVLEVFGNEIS
# Method in brief: (§1)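 Cyp24A1 mRNA measured after 48 h exposure to analogue and normalized to ActinB, expressed relative to DMSO vehicle-treated cells (set as 1.0). Single concentrations tested were 2.5, 5 or 10 μM.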
# [2] = molecular target: T2, Vitamin D3 receptor (Homo sapiens) (UniProt P11473); test: Activation of VDR in human DaOY cells assessed as upregulation of Cyp24A1 mRNA expression at 2.5 uM after 48 hrs by RT-PCR analysis relative to DMSO-treated control; assay type: cell-based
# T2 sequence (whole entry): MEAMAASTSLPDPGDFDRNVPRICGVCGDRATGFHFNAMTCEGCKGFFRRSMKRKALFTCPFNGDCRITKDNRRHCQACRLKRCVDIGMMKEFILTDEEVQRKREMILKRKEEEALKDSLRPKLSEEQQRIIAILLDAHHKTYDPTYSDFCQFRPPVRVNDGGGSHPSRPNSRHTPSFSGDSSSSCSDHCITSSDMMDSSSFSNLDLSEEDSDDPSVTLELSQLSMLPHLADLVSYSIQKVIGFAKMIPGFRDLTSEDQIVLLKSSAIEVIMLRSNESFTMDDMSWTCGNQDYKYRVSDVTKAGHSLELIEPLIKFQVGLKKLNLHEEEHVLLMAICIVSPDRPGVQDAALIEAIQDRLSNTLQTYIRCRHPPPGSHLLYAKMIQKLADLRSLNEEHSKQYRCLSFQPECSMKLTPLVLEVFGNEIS
# Method in brief: (§2)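 Cells exposed to compound for 48 h; Cyp24A1 mRNA expression measured and expressed relative to DMSO vehicle-treated cells, set as 1.0.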
# [3] = Inhibition of Hedgehog signaling in mouse M210B4 cells assessed as downregulation of Gli1 mRNA expression after 24 hrs by RT-PCR analysis; assay type: cell-based; details: M210B4, 24 h
# Method in brief: (§3)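 Oxysterol-stimulated cells (20(S)- plus 22(S)-hydroxycholesterol, 5 μM each) were treated with compound across a dose range for 24 h. Gli1 and Ptch mRNA were normalized to ActinB, and IC50 values were derived. VD3 was dosed up to 10 μM.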
# [4] = Inhibition of Hedgehog signaling in mouse ASZ001 cells assessed as downregulation of Gli1 mRNA expression after 48 hrs by RT-PCR analysis; assay type: cell-based; details: ASZ001, 48 h
# Method in brief: (§4)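 Gli1 mRNA dose-response after 48 h compound incubation, used to derive IC50 (μM). Each value comes from at least two separate experiments, each performed in triplicate.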
# [5] = Inhibition of Hedgehog signaling in mouse M210B4 cells assessed as downregulation of Ptch mRNA expression after 24 hrs by RT-PCR analysis; assay type: cell-based; details: M210B4, 24 h; method in brief: as §3
# [6] = molecular target: T1, Vitamin D3 receptor (Mus musculus); test: Activation of VDR in mouse M210B4 cells assessed as upregulation of Cyp24A1 mRNA expression at 1 uM after 24 hrs by RT-PCR analysis relative to DMSO-treated control; assay type: cell-based
# Method in brief: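 M2-10B4 murine bone marrow stromal cells treated for 24 h at 1 μM; Cyp24A1 mRNA normalized to ActinB and expressed relative to DMSO vehicle, set to 1.0.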
# [7] = Inhibition of Hedgehog signaling in human DaOY cells assessed as downregulation of Gli1 mRNA expression after 48 hrs by RT-PCR analysis; assay type: cell-based; method in brief: as §4
# [8] = molecular target: T1, Vitamin D3 receptor (Mus musculus); test: Activation of VDR in mouse C3H10T1/2 cells assessed as upregulation of Cyp24A1 mRNA expression at 5 uM after 24 hrs by RT-PCR analysis relative to DMSO-treated control; assay type: cell-based; details: C3H 10T1/2
# Method in brief: (§5)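 Cyp24A1 mRNA normalized to ActinB and expressed relative to DMSO vehicle (set to 1.0). Cells treated for 24 h at 5 μM (some agents at 1 μM).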
# [9] = molecular target: T2, Vitamin D3 receptor (Homo sapiens); test: Binding affinity to human VDR by fluorescence polarization assay
# Method in brief: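 Fluorescence polarization competition kit with full-length human VDR and a tight-binding fluorescent VDR ligand, run per manufacturer's instructions. Compounds tested at 50 and 100 μM, with calcitriol as positive control for binding.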
# [10] = Inhibition of Hedgehog signaling in mouse C3H10T1/2 cells assessed as downregulation of Gli1 mRNA expression at 5 uM after 24 hrs by RT-PCR analysis relative to 20(S)-hydroxycholesterol and 22(S)-hydroxycholesterol; assay type: cell-based; details: C3H 10T1/2
# Method in brief: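 Endogenous Gli1 mRNA measured after 24 h at 5 μM and normalized to ActinB with DMSO vehicle set to 1.0. Cells stimulated with 20(S)-hydroxycholesterol plus 22(S)-hydroxycholesterol (5 μM each) define 100% pathway activity, and the analogue effect is given as % of this level.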
# [11] = molecular target: T2, Vitamin D3 receptor (Homo sapiens); test: Activation of VDR in human DaOY cells assessed as upregulation of Cyp24A1 mRNA expression at 5 uM after 48 hrs by RT-PCR analysis relative to DMSO-treated control; assay type: cell-based; method in brief: as §1
# [12] = Inhibition of Hedgehog signaling in mouse C3H10T1/2 cells assessed as downregulation of Gli1 mRNA expression after 24 hrs by RT-PCR analysis; assay type: cell-based; details: for inhibition: C3H 10T1/2; for IC50: C3H 10T1/2, 24 h; method in brief: as §3
# [13] = molecular target: T1, Vitamin D3 receptor (Mus musculus); test: Activation of VDR in mouse M210B4 cells assessed as upregulation of Cyp24A1 mRNA expression at 5 uM after 24 hrs by RT-PCR analysis relative to DMSO-treated control; assay type: cell-based; method in brief: as §5
# [14] = molecular target: T2, Vitamin D3 receptor (Homo sapiens); test: Activation of VDR in human HT-29 assessed as upregulation of Cyp24A1 mRNA expression after 6 hrs by Northern blotting analysis
# [15] = Inhibition of Hedgehog signaling in mouse C3H10T1/2 cells assessed as downregulation of Ptch mRNA expression after 24 hrs by RT-PCR analysis; assay type: cell-based; details: for inhibition: C3H 10T1/2; for IC50: C3H 10T1/2, 24 h; method in brief: as §3
# [16] = molecular target: T1, Vitamin D3 receptor (Mus musculus); test: Activation of VDR in mouse ASZ001 cells assessed as upregulation of Cyp24A1 mRNA expression at 5 to 10 uM after 48 hrs by RT-PCR analysis; assay type: cell-based; method in brief: as §2
# [17] = Inhibition of Hedgehog signaling in mouse M210B4 cells assessed as downregulation of Gli1 mRNA expression at 10 uM after 24 hrs by RT-PCR analysis relative to 20(S)-hydroxycholesterol and 22(S)-hydroxycholesterol; assay type: cell-based
# Method in brief: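 M2-10B4 murine bone marrow stromal cells, Hh-responsive, treated for 24 h. Gli1 mRNA normalized to ActinB. Positive control 20(S)-hydroxycholesterol:22(S)-hydroxycholesterol (5 μM each) set as 100% pathway signaling. Values given as % of this level.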
# [18] = molecular target: T1, Vitamin D3 receptor (Mus musculus); test: Activation of VDR in mouse ASZ001 cells assessed as upregulation of Cyp24A1 mRNA expression at =< 2.5 uM after 48 hrs by RT-PCR analysis; assay type: cell-based; method in brief: as §2
# [19] = Inhibition of Hedgehog signaling in mouse ASZ001 cells assessed as downregulation of Gli1 mRNA expression at 10 uM after 48 hrs by RT-PCR analysis relative to control; values are per cent of control
# Daoy = test: Downregulation of Gli1 mRNA expression in human DaOY cells at 2.5 uM relative to DMSO-treated control; assay type: functional
# [20] = molecular target: T2, Vitamin D3 receptor (Homo sapiens); test: Activation of VDR in human DaOY cells assessed as upregulation of Cyp24A1 mRNA expression at 10 uM after 48 hrs by RT-PCR analysis relative to DMSO-treated control; assay type: cell-based; method in brief: as §1
Compound,IC50 [4],IC50 [7],fold change (FC) [8],Activity [9],Gli1 mRNA level (% of OHC control) [10],also measured
CC1=C2C[C@H]3[C@@H](CC=C4C[C@@H](O)CC[C@@]43C)[C@@H]2CC[C@]12O[C@@H]1C[C@H](C)CN[C@H]1[C@H]2C [CYCLOPAMINE],660 nM,160 nM,–,–,–,fold change (FC) [1]: 0.8; fold change (FC) [2]: 1; IC50 [3]: 800 nM; IC50 [5]: 430 nM; fold change (FC) [6]: 1.5
CC(C)CCC[C@@H](C)[C@H]1CC[C@H]2[C@@H](OC(=O)c3cccc(OCc4ccccc4)c3)CCC[C@]12C,–,–,1,> 100 µM,116%,–
CC(C)CCC[C@@H](C)[C@H]1CC[C@H]2[C@@H](OC(=O)c3cccc(O)c3)CCC[C@]12C,5200 nM,3700 nM,22.2,> 100 µM,1.9%,fold change (FC) [1]: 1.9; IC50 [3]: 1100 nM; IC50 [5]: 1700 nM; fold change (FC) [11]: 0.4; inhibition [12]: Dose-dependent effect; IC50 [12]: 740 nM; fold change (FC) [13]: 1.2; Activity [14]: inactive; inhibition [15]: Dose-dependent effect; IC50 [15]: 1100 nM
CNc1cccc(C(=O)O[C@H]2CCC[C@]3(C)[C@@H]([C@H](C)CCCC(C)C)CC[C@@H]23)c1,–,–,1.6,> 100 µM,97.8%,–
COc1cccc(C(=O)O[C@H]2CCC[C@]3(C)[C@@H]([C@H](C)CCCC(C)C)CC[C@@H]23)c1,–,–,1.3,> 100 µM,104%,–
CS(=O)(=O)c1ccc(C(=O)Nc2ccc(Cl)c(-c3ccccn3)c2)c(Cl)c1 [VISMODEGIB],40 nM,86 nM,–,–,–,IC50 [3]: 200 nM; IC50 [5]: 140 nM
CC(C)CCC[C@@H](C)[C@H]1CC[C@H]2[C@@H](OC(=O)c3cccc(C(=O)O)c3)CCC[C@]12C,–,–,6.7,> 100 µM,40%,–
O=C(O)c1cccc(O)c1,–,–,1.6,> 100 µM,92.6%,–
CC(C)CCC[C@@H](C)[C@H]1CC[C@H]2[C@@H](OC(=O)c3cccc(N)c3)CCC[C@]12C,7100 nM,9200 nM,24.3,> 100 µM,2.4%,fold change (FC) [1]: 2.5; fold change (FC) [11]: 0.5; inhibition [12]: Dose-dependent effect; IC50 [12]: 2800 nM; inhibition [15]: Dose-dependent effect; IC50 [15]: 4500 nM
CC(=O)c1cccc(C(=O)O[C@H]2CCC[C@]3(C)[C@@H]([C@H](C)CCCC(C)C)CC[C@@H]23)c1,–,–,1.6,> 100 µM,77.5%,–
C=C1CC[C@H](O)C/C1=C/C=C1\CCC[C@]2(C)[C@@H]([C@H](C)CCCC(C)C)CC[C@@H]12 [CHOLECALCIFEROL],2100 nM,> 10000 nM,8340,–,35.7%,IC50 [3]: > 10000 nM; IC50 [5]: > 10000 nM; fold change (FC) [11]: 149; Activity [16]: Active; IC50 [12]: 4100 nM; inhibition [17]: 53%; fold change (FC) [13]: 274; Activity [18]: Active; IC50 [15]: 2900 nM
CC(C)CCC[C@@H](C)[C@H]1CC[C@H]2[C@@H](OC(=O)c3cccc(Cl)c3)CCC[C@]12C,–,–,1.2,> 100 µM,107%,–
CC(C)CCC[C@@H](C)[C@H]1CC[C@H]2[C@@H](O)CCC[C@]12C,> 10000 nM,> 10000 nM,3.6,–,46.4%,"fold change (FC) [1]: 2.4; fold change (FC) [11]: 0.8; IC50 [12]: 3100 nM; level, % of control [19]: 65%; IC50 [15]: 2800 nM"
Cc1ccc(NC(=O)c2ccc(CN3CCN(C)CC3)cc2)cc1Nc1nccc(-c2cccnc2)n1 [IMATINIB],–,–,–,–,–,fold change (FC) (Daoy): 0.98
CC(C)CCC[C@@H](C)[C@H]1CC[C@H]2[C@@H](OC(=O)c3ccccc3)CCC[C@]12C,> 10000 nM,> 10000 nM,1.2,> 100 µM,105%,fold change (FC) [1]: 1.1; fold change (FC) [20]: 0.6
O=C(CCCCCCC(=O)Nc1ccccc1)NO [VORINOSTAT],–,–,–,–,–,fold change (FC) (Daoy): 1.51
COC[C@H]1OC(=O)c2coc3c2[C@@]1(C)C1=C(C3=O)[C@@H]2CCC(=O)[C@@]2(C)C[C@H]1OC(C)=O [WORTMANNIN],–,–,–,–,–,fold change (FC) (Daoy): 0.92
